Measured values published in ChEMBL document CHEMBL1914441, “Discovery and optimization of a biphenylacetic acid series of prostaglandin D2 receptor DP2 antagonists with efficacy in a murine model of allergic rhinitis” (Bioorg Med Chem Lett, 2011).
The source made the active and inactive calls. The calls are words filed in the database; no cut-off is given here.

Assays:
[1] = molecular target: T1, Prostaglandin D2 receptor 2 (Homo sapiens, UniProt Q9Y5Y4); experiment: Displacement of [3H]-PGD2 from human prostanoid DP2 receptor expressed in human 293T cells by liquid scintillation counting in presence of 0.2 % human serum albumin; format: cell-based
T1 sequence (Q9Y5Y4 whole entry): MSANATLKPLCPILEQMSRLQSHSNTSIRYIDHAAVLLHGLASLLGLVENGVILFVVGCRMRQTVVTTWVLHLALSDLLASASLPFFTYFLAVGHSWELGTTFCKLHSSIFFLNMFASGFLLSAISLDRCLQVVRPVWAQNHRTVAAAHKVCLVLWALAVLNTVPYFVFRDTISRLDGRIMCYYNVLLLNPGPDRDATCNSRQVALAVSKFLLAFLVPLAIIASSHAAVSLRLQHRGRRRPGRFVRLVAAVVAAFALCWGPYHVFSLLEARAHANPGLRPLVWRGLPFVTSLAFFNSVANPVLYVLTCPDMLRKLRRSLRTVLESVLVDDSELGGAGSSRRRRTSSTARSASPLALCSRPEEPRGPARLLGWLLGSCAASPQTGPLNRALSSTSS
In short: (§1)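 Membranes from 293 cells stably expressing human DP2 were incubated with [³H]-PGD₂ across increasing compound concentrations. Membranes were harvested and washed, and bound radioactivity was counted. The IC50 is the concentration giving 50% inhibition of [³H]-PGD₂ binding. The assay was run without and with 0.2% human serum albumin to gauge protein shift. Mean of at least three experiments.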

[2] = molecular target: T1, Prostaglandin D2 receptor 2; experiment: Displacement of [3H]-PGD2 from human prostanoid DP2 receptor expressed in human 293T cells by liquid scintillation counting; format: cell-based; in short: as §1
[3] = molecular target: T2, Prostaglandin D2 receptor (Homo sapiens, UniProt Q13258); experiment: Displacement of [3H]-PGD2 from human DP1 receptor expressed in human platelet membranes; format: cell membranes
T2 sequence (Q13258 whole entry): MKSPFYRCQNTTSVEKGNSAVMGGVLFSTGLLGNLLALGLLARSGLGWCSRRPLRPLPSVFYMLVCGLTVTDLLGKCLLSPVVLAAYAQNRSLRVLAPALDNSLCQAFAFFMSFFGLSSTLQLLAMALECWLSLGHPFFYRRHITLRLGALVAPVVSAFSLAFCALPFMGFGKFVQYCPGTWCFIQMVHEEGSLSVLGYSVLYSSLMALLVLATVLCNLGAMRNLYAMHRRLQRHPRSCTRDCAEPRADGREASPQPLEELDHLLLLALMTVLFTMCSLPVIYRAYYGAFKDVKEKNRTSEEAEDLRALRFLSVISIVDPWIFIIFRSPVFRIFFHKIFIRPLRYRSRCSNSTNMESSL

[4] = molecular target: Cytochrome P450 2D6 (Homo sapiens, UniProt P10635); experiment: Inhibition of human CYP2D6; format: ADME
[5] = molecular target: T3, Thromboxane A2 receptor (Homo sapiens, UniProt P21731); experiment: Displacement of [3H]-SQ-29,548 from human TP receptor expressed in human platelet membranes; format: cell membranes
T3 sequence (P21731 whole entry): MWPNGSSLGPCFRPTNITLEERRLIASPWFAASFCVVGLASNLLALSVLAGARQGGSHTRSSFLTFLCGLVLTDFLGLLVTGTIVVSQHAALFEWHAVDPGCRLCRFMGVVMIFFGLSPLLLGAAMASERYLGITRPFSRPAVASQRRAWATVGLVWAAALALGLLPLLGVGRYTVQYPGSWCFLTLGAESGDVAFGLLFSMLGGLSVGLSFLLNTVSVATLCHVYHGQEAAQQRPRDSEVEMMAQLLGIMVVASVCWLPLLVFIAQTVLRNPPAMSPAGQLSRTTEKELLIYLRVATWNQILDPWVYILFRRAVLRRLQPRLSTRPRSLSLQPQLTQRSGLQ
In short: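 TP binding was measured with human platelet membranes and ³H-SQ-29,548 as radioligand.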

[6] = molecular target: Cytochrome P450 3A4 (Homo sapiens, UniProt P08684); experiment: Inhibition of human CYP3A4; format: ADME
[7] = molecular target: Cytochrome P450 2C9 (Homo sapiens, UniProt P11712); experiment: Inhibition of human CYP2C9; format: ADME
[8] = system: Mus musculus; experiment: Antiallergic effect in ovalbumin-sensitized BALB/c mouse allergic rhinitis model assessed as reduction in sneezing symptoms at 10 mg/kg, po administered 1 hr prior to OVA challenge on days 31 and 32 measured for 8 mins immediately after OVA challenge on day 32; format: functional, organism-based; parameters: dose 10 mg/kg
In short: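 Female BALB/c mice sensitized with intraperitoneal OVA (10 µg in Alum) on days 0 and 7, then given nasal OVA challenge. Compound or water vehicle was dosed orally 1 h before challenge on days 31 and 32 only. Sneezing was counted over an 8 min session immediately after the day 32 challenge. n = 4–10 mice per group, means ± SEM, Dunnett's test after ANOVA versus vehicle.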

[9] = Half life in rat at 2 mg/kg, iv; format: ADME, organism-based; parameters: dose 2 mg/kg, route intravenous; conditions: in vivo
In short: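 Rat dosing used the sodium salt, given IV at 2 mpk in water.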

[10] = Oral bioavailability in rat at 10 mg/kg; conditions: in vivo
[11] = molecular target: Prostacyclin receptor (Homo sapiens, UniProt P43119); experiment: Displacement of [3H]-iloprost from human prostanoid IP receptor expressed in human 293T cells membranes; format: cell membranes
In short: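 IP binding was measured with membranes from hIP/293 cells and ³H-iloprost as radioligand.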

[12] = Half life in dog at 2 mg/kg, iv and 5 mg/kg, po; format: ADME, organism-based, Canis lupus familiaris; conditions: in vivo
In short: (§2)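 Dog dosing used the sodium salt, given IV at 2 mpk in saline and PO at 5 mpk in 0.5% Methocel.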

[13] = Oral bioavailability in dog at 5 mg/kg; format: ADME, organism-based, Canis lupus familiaris; conditions: in vivo; in short: as §2
[14] = molecular target: hERG (KCNH2) (Homo sapiens, UniProt Q12809); experiment: Inhibition of human ERG at 10 uM by patch clamp assay
In short: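 hERG inhibition was measured by patch clamp, performed by an external contract laboratory.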

Sequence of Cytochrome P450 3A4 (P08684 whole entry): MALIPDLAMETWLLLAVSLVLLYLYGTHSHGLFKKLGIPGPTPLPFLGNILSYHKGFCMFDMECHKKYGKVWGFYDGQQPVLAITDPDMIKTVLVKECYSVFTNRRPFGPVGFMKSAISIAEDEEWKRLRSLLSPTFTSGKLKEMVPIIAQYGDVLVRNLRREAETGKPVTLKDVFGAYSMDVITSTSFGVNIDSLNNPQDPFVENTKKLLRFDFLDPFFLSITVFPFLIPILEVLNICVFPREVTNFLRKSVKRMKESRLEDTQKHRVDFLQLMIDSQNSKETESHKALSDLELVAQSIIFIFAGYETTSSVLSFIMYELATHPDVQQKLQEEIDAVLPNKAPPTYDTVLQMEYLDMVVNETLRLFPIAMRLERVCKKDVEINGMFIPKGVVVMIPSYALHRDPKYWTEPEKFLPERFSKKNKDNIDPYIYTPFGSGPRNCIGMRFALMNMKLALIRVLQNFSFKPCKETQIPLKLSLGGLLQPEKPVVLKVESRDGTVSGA
Sequence of hERG (KCNH2) (Q12809 whole entry): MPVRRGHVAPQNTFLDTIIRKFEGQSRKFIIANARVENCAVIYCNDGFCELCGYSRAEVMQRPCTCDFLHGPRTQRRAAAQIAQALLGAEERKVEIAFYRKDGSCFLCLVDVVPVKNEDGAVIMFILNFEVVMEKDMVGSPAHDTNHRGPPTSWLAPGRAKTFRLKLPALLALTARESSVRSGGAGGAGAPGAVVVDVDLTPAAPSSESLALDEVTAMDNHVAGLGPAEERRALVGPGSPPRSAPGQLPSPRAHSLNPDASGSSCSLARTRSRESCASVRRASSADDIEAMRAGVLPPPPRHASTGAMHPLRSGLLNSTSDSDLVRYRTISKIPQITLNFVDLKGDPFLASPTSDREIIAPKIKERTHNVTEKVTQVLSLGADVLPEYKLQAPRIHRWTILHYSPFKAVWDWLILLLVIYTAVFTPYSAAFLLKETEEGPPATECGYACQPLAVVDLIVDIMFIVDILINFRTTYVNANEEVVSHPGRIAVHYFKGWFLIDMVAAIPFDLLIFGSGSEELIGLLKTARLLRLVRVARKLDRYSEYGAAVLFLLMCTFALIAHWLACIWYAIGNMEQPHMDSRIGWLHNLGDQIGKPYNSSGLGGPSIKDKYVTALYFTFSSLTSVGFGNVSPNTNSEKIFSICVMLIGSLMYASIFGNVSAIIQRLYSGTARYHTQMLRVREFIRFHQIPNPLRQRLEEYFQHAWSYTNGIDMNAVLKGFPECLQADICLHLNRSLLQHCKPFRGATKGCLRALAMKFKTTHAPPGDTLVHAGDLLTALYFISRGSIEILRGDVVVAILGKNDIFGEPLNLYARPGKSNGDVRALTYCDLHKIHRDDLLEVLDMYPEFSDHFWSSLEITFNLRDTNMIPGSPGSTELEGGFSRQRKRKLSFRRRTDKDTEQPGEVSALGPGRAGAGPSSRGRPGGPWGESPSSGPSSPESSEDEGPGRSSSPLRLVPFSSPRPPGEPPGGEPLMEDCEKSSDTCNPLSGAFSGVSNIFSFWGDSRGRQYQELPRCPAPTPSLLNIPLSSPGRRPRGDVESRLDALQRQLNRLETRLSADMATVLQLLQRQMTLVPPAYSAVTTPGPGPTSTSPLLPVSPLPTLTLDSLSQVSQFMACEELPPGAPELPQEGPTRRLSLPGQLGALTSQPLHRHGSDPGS
Sequence of Cytochrome P450 2C9 (P11712 whole entry): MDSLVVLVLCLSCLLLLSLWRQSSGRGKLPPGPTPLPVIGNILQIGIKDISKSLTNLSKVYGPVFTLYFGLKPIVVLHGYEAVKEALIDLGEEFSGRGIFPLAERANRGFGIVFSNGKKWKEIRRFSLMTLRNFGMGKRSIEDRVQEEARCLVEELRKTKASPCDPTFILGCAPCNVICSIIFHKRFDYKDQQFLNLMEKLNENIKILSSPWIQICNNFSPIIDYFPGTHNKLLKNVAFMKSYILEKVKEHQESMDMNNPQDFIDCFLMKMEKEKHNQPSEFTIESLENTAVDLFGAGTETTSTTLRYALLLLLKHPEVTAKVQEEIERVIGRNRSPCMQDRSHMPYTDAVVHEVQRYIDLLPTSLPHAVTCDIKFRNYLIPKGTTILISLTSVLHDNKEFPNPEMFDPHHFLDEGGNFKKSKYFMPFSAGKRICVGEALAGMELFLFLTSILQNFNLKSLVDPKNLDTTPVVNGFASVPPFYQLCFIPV
Sequence of Cytochrome P450 2D6 (P10635 whole entry): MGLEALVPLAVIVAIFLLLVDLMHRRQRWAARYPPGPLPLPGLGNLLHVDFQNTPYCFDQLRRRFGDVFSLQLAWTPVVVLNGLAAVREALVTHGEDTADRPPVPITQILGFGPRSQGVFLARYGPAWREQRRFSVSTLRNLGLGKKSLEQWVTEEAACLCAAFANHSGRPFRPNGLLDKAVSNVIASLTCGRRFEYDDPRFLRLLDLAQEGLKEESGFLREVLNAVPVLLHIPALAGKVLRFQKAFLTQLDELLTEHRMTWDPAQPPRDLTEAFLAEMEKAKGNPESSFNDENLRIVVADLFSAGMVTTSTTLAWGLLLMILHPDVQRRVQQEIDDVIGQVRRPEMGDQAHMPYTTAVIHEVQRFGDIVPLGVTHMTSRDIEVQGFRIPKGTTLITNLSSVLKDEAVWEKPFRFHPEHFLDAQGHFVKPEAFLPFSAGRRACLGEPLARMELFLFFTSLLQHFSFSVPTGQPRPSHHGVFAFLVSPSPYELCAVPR
Sequence of Prostacyclin receptor (P43119 whole entry): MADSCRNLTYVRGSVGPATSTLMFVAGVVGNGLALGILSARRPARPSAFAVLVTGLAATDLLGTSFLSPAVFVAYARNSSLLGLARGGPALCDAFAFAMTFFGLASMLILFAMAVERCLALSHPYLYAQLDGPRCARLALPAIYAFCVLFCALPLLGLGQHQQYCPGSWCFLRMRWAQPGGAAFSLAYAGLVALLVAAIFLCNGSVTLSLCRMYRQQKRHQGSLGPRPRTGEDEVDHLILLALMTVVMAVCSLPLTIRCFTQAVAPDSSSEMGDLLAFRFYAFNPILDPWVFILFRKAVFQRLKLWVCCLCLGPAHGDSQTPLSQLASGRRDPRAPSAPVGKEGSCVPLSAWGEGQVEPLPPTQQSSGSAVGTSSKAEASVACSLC

Row | SMILES | IC50 [1] [µM] | IC50 [2] [µM] | further results
1 | COc1ccc(-c2cc(CC(=O)O)ccc2OC)c(CN2C(=O)O[C@H](c3ccccc3)[C@@H]2C)c1 | 6.1 | 1.3 | –
2 | CCN(Cc1cc(C(F)(F)F)ccc1-c1cc(CC(=O)O)ccc1OC)C(=O)OCc1cccc(Cl)c1 | 0.01 | 0.002 | –
3 | COc1ccc(CC(=O)O)cc1-c1ccc(C(F)(F)F)cc1CN1C(=O)O[C@H](c2ccccc2)[C@@H]1C | 4.5 | 0.18 | IC50 [3]: 31.3 µM; IC50 [4]: > 30 µM; IC50 [5]: 63.7 µM; IC50 [6]: > 30 µM; IC50 [7]: > 30 µM
4 | C[C@H]1[C@@H](c2ccccc2)OC(=O)N1Cc1cc(C(F)(F)F)ccc1-c1ccccc1CCC(=O)O | 38 | 11 | –
5 | CCN(Cc1cc(C(F)(F)F)ccc1-c1cc(CC(=O)O)ccc1OC)C(=O)OCc1ccccc1Cl | 0.011 | 0.003 | –
6 | COc1ccc(CC(=O)O)cc1-c1ccc(C(F)(F)F)cc1CN(C(=O)OCc1ccccc1)C1CCCC1 | 0.053 | 0.011 | –
7 | CCN(Cc1cc(C(F)(F)F)ccc1-c1cc(CC(=O)O)ccc1OC)C(=O)OCc1ccccc1 | – | – | Activity [8]: Active; half-life [9]: 8.7 h; IC50 [3]: 4 µM; IC50 [4]: > 30 µM; bioavailability [10]: 77%; IC50 [5]: 23 µM; IC50 [11]: 56.2 µM; half-life [12]: 7.4 h; bioavailability [13]: 89%; IC50 [6]: 18 µM; IC50 [7]: 18 µM
8 | COC(=O)N(CCc1ccccc1)Cc1cc(C(F)(F)F)ccc1-c1cc(CC(=O)O)ccc1OC | 0.062 | 0.024 | –
9 | C[C@H]1[C@@H](c2ccccc2)OC(=O)N1Cc1cc(C(F)(F)F)ccc1-c1cccc(C(=O)O)c1 | 91 | 27 | –
10 | CCN(Cc1cc(C(F)(F)F)ccc1-c1cc(CC(=O)O)ccc1OC)C(=O)OCc1cc(F)cc(F)c1 | 0.011 | 0.003 | –
11 | COC(=O)N(Cc1ccccc1)Cc1cc(C(F)(F)F)ccc1-c1cc(CC(=O)O)ccc1OC | 0.031 | 0.008 | inhibition at 10 µM [14]: 1.2%; IC50 [3]: 12.6 µM; IC50 [4]: > 30 µM; IC50 [5]: 62.4 µM; IC50 [6]: > 30 µM; IC50 [7]: > 30 µM
12 | CCN(Cc1cc(C(F)(F)F)ccc1-c1cc(CC(=O)O)ccc1OC)C(=O)OCc1ccc(Cl)cc1 | 0.007 | 0.003 | inhibition at 10 µM [14]: 22%; IC50 [3]: 4 µM; IC50 [4]: > 30 µM; IC50 [5]: 11.3 µM; IC50 [11]: 33 µM; IC50 [6]: 21 µM; IC50 [7]: 18 µM
13 | COc1ccc(CC(=O)O)cc1-c1ccc(C(F)(F)F)cc1CN(C)C(=O)OCc1ccccc1 | 0.018 | 0.004 | –
14 | C[C@H]1[C@@H](c2ccccc2)OC(=O)N1Cc1cc(C(F)(F)F)ccc1-c1cccc(CC(=O)O)c1 | 3 | 0.34 | –
15 | COc1ccc(CC(=O)O)cc1-c1ccccc1CN1C(=O)O[C@H](c2ccccc2)[C@@H]1C | 2 | 0.88 | –

Continued by falling IC50 [1], values first:

Row | IC50 [1] [µM] | IC50 [2] [µM] | SMILES | further results
16 | 75 | 9.8 | C[C@H]1[C@@H](c2ccccc2)OC(=O)N1Cc1cc(C(F)(F)F)ccc1-c1cccc(CCC(=O)O)c1 | –
17 | 62 | 41 | C[C@H]1[C@@H](c2ccccc2)OC(=O)N1Cc1cc(C(F)(F)F)ccc1-c1ccccc1CC(=O)O | –
18 | 11 | 3.4 | COc1ccc(CC(=O)O)cc1-c1ccc(C(F)(F)F)cc1CNCCc1ccccc1 | –
19 | 1.8 | 0.36 | C[C@H]1[C@@H](c2ccccc2)OC(=O)N1Cc1cc(F)ccc1-c1ccc(CC(=O)O)cc1 | –
20 | 1.3 | 0.36 | COc1ccc(CC(=O)O)cc1-c1ccc(F)cc1CN1C(=O)O[C@H](c2ccccc2)[C@@H]1C | –
21 | 0.238 | 0.045 | COc1ccc(CC(=O)O)cc1-c1ccc(C(F)(F)F)cc1CNC(=O)OCc1ccccc1 | –
22 | 0.016 | 0.009 | CCN(Cc1cc(C(F)(F)F)ccc1-c1cc(CC(=O)O)ccc1OC)C(=O)OC | inhibition at 10 µM [14]: 5.9%; IC50 [3]: 36.4 µM; IC50 [4]: > 30 µM; IC50 [5]: 67.4 µM; IC50 [6]: > 30 µM; IC50 [7]: > 30 µM
